Laboratory results published in ChEMBL document CHEMBL1649422, “Synthesis and molecular modeling of novel tetrahydro-β-carboline derivatives with phosphodiesterase 5 inhibitory and anticancer properties” (J Med Chem, 2011).

Molecular target: 3',5'-cyclic-AMP phosphodiesterase 4B (Homo sapiens, UniProt Q07343)
Test: Inhibition of human recombinant PDE4B-mediated hydrolysis of cAMP after 30 mins by fluorescence polarization assay
Details: not given
In short: (§1)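 Recombinant human enzyme levels were PDE3B 10 units/mL, PDE4B 400 units/mL and PDE11A 50 units/mL. Enzyme was preincubated with compound or vehicle for 30 min. Substrate was then added: 50 nM TAMRA-cGMP and/or 50 nM fluorescein-cAMP. Fluorescence polarization was read. IC50 came from a 10-concentration series in quadruplicate, fitted to a four-parameter logistic.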

Sequence of 3',5'-cyclic-AMP phosphodiesterase 4B (Q07343 whole entry): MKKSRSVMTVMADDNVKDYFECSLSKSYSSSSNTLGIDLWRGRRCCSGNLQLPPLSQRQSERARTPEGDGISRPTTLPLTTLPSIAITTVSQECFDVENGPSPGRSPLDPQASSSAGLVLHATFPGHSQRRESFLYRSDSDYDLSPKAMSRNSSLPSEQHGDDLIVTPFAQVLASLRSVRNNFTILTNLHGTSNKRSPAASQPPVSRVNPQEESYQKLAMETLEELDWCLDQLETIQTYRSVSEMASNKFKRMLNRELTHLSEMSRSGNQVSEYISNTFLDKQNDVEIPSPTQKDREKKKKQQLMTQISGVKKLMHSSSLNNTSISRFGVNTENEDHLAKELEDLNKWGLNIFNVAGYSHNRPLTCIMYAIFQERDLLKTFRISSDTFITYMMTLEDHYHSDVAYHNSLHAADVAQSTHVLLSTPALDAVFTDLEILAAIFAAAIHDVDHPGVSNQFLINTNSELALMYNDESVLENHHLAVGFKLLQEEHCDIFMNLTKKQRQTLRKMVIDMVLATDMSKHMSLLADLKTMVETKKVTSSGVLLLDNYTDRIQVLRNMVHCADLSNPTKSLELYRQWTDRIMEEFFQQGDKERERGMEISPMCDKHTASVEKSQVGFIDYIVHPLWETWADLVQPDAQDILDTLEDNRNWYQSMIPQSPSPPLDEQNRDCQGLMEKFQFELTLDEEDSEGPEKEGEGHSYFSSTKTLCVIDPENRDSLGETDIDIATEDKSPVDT

SMILES | IC50 [nM]
CCN1C(=O)[C@@H]2Cc3c([nH]c4ccccc34)[C@@H](c3ccc(Cl)cc3Cl)N2C1=O | 3600
CCN1C(=O)[C@H]2Cc3c([nH]c4ccccc34)[C@@H](c3ccc(Cl)cc3Cl)N2C1=O | 34000
CCN1CC(=O)N2[C@H](c3ccc(Cl)cc3Cl)c3[nH]c4ccccc4c3C[C@@H]2C1=O | > 50000

Molecular target: T1, cGMP-specific 3',5'-cyclic phosphodiesterase (Homo sapiens, UniProt O76074)
Test: Inhibition of human recombinant PDE5 after 30 mins by fluorescence polarization assay
Details: not given
In short: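 Recombinant human PDE5A at 12.5 units/mL was preincubated 30 min with compound or vehicle. Then 50 nM TAMRA-cGMP was added and the mix incubated 1.5 h at 30 °C. IMAP binding reagent was added for 30 min at 30 °C and fluorescence polarization read. IC50 came from a 10-concentration series in quadruplicate, fitted to a four-parameter logistic.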

SMILES | IC50 [nM]
COC(=O)[C@H]1Cc2c([nH]c3ccccc23)[C@@H](c2ccc(Cl)cc2Cl)N1C(=O)CCl | 2300
CC(C)(C)N1CC(=O)N2[C@@H](c3ccc(Cl)cc3Cl)c3[nH]c4ccccc4c3C[C@H]2C1=O | 1350
CCCCN1CC(=O)N2[C@@H](c3ccc(Cl)cc3Cl)c3[nH]c4ccccc4c3C[C@@H]2C1=O | 1110
CCN1CC(=O)N2[C@H](c3ccc(Cl)c(Cl)c3)c3[nH]c4ccccc4c3C[C@H]2C1=O | 2040
CN1CC(=O)N2[C@@H](c3ccc(Cl)cc3Cl)c3[nH]c4ccccc4c3C[C@@H]2C1=O | 1200
CC(C)(C)N1CC(=O)N2[C@H](c3ccc(Cl)c(Cl)c3)c3[nH]c4ccccc4c3C[C@H]2C1=O | 1270
CCN1C(=O)[C@@H]2Cc3c([nH]c4ccccc34)[C@@H](c3ccc(Cl)cc3Cl)N2C1=O | 7
CCN1C(=O)[C@H]2Cc3c([nH]c4ccccc34)[C@@H](c3ccc(Cl)cc3Cl)N2C1=O | 10
CN1CC(=O)N2[C@H](c3ccc(Cl)cc3Cl)c3[nH]c4ccccc4c3C[C@@H]2C1=O | 50
CC(C)(C)N1CC(=O)N2[C@@H](c3ccc(Cl)cc3Cl)c3[nH]c4ccccc4c3C[C@@H]2C1=O | 1260
CN1CC(=O)N2[C@@H](c3ccc(Cl)cc3Cl)c3[nH]c4ccccc4c3C[C@H]2C1=O | 850
CCN1C(=O)[C@@H]2Cc3c([nH]c4ccccc34)[C@H](c3ccc(Cl)c(Cl)c3)N2C1=O | 8750
CC(C)(C)N1C(=O)[C@H]2Cc3c([nH]c4ccccc34)[C@@H](c3ccc(Cl)c(Cl)c3)N2C1=O | 1870
CCN1CC(=O)N2[C@H](c3ccc(Cl)cc3Cl)c3[nH]c4ccccc4c3C[C@@H]2C1=O | 2
COC(=O)[C@@H]1Cc2c([nH]c3ccccc23)[C@H](c2ccc(Cl)cc2Cl)N1C(=O)CCl | 380
CCCCN1CC(=O)N2[C@H](c3ccc(Cl)cc3Cl)c3[nH]c4ccccc4c3C[C@H]2C1=O | 290

Molecular target: T1, cGMP-specific 3',5'-cyclic phosphodiesterase
Test: Inhibition of human recombinant PDE5 at 10 uM after 30 mins by fluorescence polarization assay
Details: not given

SMILES | inhibition [%]
COC(=O)[C@H]1Cc2c([nH]c3ccccc23)[C@@H](c2ccc(Cl)cc2Cl)N1C(=O)CCl | 66
CC(C)(C)N1CC(=O)N2[C@@H](c3ccc(Cl)cc3Cl)c3[nH]c4ccccc4c3C[C@H]2C1=O | 78
CCCCN1CC(=O)N2[C@@H](c3ccc(Cl)cc3Cl)c3[nH]c4ccccc4c3C[C@@H]2C1=O | 69
CCN1CC(=O)N2[C@H](c3ccc(Cl)c(Cl)c3)c3[nH]c4ccccc4c3C[C@H]2C1=O | 78
CN1CC(=O)N2[C@@H](c3ccc(Cl)cc3Cl)c3[nH]c4ccccc4c3C[C@@H]2C1=O | 90
CC(C)(C)N1CC(=O)N2[C@H](c3ccc(Cl)c(Cl)c3)c3[nH]c4ccccc4c3C[C@H]2C1=O | 85
CCN1C(=O)[C@@H]2Cc3c([nH]c4ccccc34)[C@@H](c3ccc(Cl)cc3Cl)N2C1=O | 95
CCN1C(=O)[C@H]2Cc3c([nH]c4ccccc34)[C@@H](c3ccc(Cl)cc3Cl)N2C1=O | 95
CN1CC(=O)N2[C@H](c3ccc(Cl)cc3Cl)c3[nH]c4ccccc4c3C[C@@H]2C1=O | 95
CN1CC(=O)N2[C@@H](c3ccc(Cl)cc3Cl)c3[nH]c4ccccc4c3C[C@H]2C1=O | 82
CC(C)(C)N1C(=O)[C@H]2Cc3c([nH]c4ccccc34)[C@@H](c3ccc(Cl)c(Cl)c3)N2C1=O | 82
CCN1CC(=O)N2[C@H](c3ccc(Cl)cc3Cl)c3[nH]c4ccccc4c3C[C@@H]2C1=O | 91
COC(=O)[C@@H]1Cc2c([nH]c3ccccc23)[C@H](c2ccc(Cl)cc2Cl)N1C(=O)CCl | 99
CCCCN1CC(=O)N2[C@H](c3ccc(Cl)cc3Cl)c3[nH]c4ccccc4c3C[C@H]2C1=O | 89

Molecular target: T2, Dual 3',5'-cyclic-AMP and -GMP phosphodiesterase 11A (Homo sapiens, UniProt Q9HCR9)
T2 sequence (Q9HCR9 whole entry): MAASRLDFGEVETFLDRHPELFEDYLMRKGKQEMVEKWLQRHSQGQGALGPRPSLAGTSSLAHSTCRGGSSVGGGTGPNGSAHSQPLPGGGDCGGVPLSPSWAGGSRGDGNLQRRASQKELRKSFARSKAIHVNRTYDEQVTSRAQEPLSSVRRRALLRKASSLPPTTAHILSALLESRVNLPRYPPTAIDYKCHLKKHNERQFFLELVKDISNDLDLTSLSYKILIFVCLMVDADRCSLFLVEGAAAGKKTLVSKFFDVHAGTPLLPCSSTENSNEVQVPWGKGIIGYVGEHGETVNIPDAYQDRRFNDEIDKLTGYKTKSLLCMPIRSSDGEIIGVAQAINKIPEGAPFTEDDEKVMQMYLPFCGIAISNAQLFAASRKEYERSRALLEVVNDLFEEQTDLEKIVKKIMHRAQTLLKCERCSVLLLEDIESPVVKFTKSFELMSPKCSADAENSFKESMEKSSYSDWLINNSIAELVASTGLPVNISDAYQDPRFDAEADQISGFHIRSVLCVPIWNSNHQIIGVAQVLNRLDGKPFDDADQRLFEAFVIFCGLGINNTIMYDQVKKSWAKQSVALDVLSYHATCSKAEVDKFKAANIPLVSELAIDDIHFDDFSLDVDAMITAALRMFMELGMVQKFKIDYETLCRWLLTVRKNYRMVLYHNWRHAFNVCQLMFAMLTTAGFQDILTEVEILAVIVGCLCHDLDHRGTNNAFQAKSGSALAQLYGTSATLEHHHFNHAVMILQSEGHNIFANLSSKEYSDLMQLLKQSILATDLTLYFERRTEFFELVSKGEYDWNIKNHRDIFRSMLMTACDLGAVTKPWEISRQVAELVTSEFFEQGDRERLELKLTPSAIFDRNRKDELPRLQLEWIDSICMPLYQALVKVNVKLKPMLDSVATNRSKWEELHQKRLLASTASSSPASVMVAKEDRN
Test: Inhibition of human recombinant PDE11A-mediated hydrolysis of cAMP after 30 mins by fluorescence polarization assay
Details: not given
In short: as §1

SMILES | IC50 [nM]
CCN1C(=O)[C@@H]2Cc3c([nH]c4ccccc34)[C@@H](c3ccc(Cl)cc3Cl)N2C1=O | 13000
CCN1C(=O)[C@H]2Cc3c([nH]c4ccccc34)[C@@H](c3ccc(Cl)cc3Cl)N2C1=O | 2000
CCN1CC(=O)N2[C@H](c3ccc(Cl)cc3Cl)c3[nH]c4ccccc4c3C[C@@H]2C1=O | 104

System: MDA-MB-231
Test: Growth inhibition of human MDA-MB-231 cells at 10 uM after 72 hrs by luminescence assay
Format: functional
Details: MDA-MB-231, 72 h

SMILES | inhibition at 10 µM [%]
CCCCN1CC(=O)N2[C@@H](c3ccc(Cl)cc3Cl)c3[nH]c4ccccc4c3C[C@@H]2C1=O | 65
CCN1CC(=O)N2[C@H](c3ccc(Cl)c(Cl)c3)c3[nH]c4ccccc4c3C[C@H]2C1=O | 50
CN1CC(=O)N2[C@@H](c3ccc(Cl)cc3Cl)c3[nH]c4ccccc4c3C[C@@H]2C1=O | 65
CC(C)(C)N1CC(=O)N2[C@H](c3ccc(Cl)c(Cl)c3)c3[nH]c4ccccc4c3C[C@H]2C1=O | 50
CCN1C(=O)[C@@H]2Cc3c([nH]c4ccccc34)[C@@H](c3ccc(Cl)cc3Cl)N2C1=O | 68
CCN1C(=O)[C@H]2Cc3c([nH]c4ccccc34)[C@@H](c3ccc(Cl)cc3Cl)N2C1=O | 39
CN1CC(=O)N2[C@H](c3ccc(Cl)cc3Cl)c3[nH]c4ccccc4c3C[C@@H]2C1=O | 10
CN1CC(=O)N2[C@@H](c3ccc(Cl)cc3Cl)c3[nH]c4ccccc4c3C[C@H]2C1=O | 70
CC(C)(C)N1C(=O)[C@H]2Cc3c([nH]c4ccccc34)[C@@H](c3ccc(Cl)c(Cl)c3)N2C1=O | 99
CCN1CC(=O)N2[C@H](c3ccc(Cl)cc3Cl)c3[nH]c4ccccc4c3C[C@@H]2C1=O | 30
COC(=O)[C@@H]1Cc2c([nH]c3ccccc23)[C@H](c2ccc(Cl)cc2Cl)N1C(=O)CCl | 55
CCCCN1CC(=O)N2[C@H](c3ccc(Cl)cc3Cl)c3[nH]c4ccccc4c3C[C@H]2C1=O | 42

Molecular target: T1, cGMP-specific 3',5'-cyclic phosphodiesterase
Test: Inhibition of human recombinant PDE5A-mediated hydrolysis of cGMP after 30 mins by fluorescence polarization assay
Details: not given

SMILES | IC50 [nM]
CCN1C(=O)[C@@H]2Cc3c([nH]c4ccccc34)[C@@H](c3ccc(Cl)cc3Cl)N2C1=O | 7
CCN1C(=O)[C@H]2Cc3c([nH]c4ccccc34)[C@@H](c3ccc(Cl)cc3Cl)N2C1=O | 10
CCN1CC(=O)N2[C@H](c3ccc(Cl)cc3Cl)c3[nH]c4ccccc4c3C[C@@H]2C1=O | 2

Molecular target: T3, cGMP-inhibited 3',5'-cyclic phosphodiesterase 3B (Homo sapiens, UniProt Q13370)
T3 sequence (Q13370 whole entry): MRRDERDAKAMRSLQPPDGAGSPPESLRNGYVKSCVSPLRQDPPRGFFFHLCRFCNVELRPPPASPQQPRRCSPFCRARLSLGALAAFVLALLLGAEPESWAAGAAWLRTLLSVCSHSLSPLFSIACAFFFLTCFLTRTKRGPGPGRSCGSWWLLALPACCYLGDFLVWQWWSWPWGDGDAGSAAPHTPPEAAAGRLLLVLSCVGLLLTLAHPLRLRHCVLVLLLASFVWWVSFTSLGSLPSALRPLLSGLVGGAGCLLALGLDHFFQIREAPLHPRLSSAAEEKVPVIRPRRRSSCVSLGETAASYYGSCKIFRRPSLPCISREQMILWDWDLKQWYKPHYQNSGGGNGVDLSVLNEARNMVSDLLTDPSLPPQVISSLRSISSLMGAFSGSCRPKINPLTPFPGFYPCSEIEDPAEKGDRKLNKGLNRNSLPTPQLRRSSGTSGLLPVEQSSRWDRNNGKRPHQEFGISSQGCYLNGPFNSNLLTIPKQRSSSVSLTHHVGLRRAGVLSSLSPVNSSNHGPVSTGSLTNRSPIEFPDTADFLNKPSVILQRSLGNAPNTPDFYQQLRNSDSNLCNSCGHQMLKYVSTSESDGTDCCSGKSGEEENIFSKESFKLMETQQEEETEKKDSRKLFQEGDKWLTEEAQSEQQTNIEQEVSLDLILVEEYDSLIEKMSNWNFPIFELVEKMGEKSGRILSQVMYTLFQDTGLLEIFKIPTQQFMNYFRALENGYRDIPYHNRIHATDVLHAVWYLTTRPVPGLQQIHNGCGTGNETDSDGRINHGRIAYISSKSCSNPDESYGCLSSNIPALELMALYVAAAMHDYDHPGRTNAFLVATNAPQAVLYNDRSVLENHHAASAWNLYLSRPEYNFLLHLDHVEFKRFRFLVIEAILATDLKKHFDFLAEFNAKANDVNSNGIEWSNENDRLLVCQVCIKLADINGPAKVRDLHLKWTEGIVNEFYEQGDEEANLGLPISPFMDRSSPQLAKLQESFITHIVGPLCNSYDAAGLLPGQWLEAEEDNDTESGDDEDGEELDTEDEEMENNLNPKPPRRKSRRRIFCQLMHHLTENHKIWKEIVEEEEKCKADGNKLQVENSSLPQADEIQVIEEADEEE
Test: Inhibition of human recombinant PDE3B-mediated hydrolysis of cAMP after 30 mins by fluorescence polarization assay
Details: not given
In short: (§2)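 Recombinant human enzyme levels were PDE3B 10 units/mL, PDE4B 400 units/mL and PDE11A 50 units/mL. Enzyme was preincubated with compound or vehicle for 30 min. Substrate was then added: 50 nM TAMRA-cGMP and/or 50 nM fluorescein-cAMP. Reactions ran 1.5 h at 30 °C, followed by IMAP binding reagent for 30 min at 30 °C. Fluorescence polarization was read. IC50 came from a 10-concentration series in quadruplicate, fitted to a four-parameter logistic.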

SMILES | IC50 [nM]
CCN1C(=O)[C@@H]2Cc3c([nH]c4ccccc34)[C@@H](c3ccc(Cl)cc3Cl)N2C1=O | > 50000
CCN1C(=O)[C@H]2Cc3c([nH]c4ccccc34)[C@@H](c3ccc(Cl)cc3Cl)N2C1=O | > 50000
CCN1CC(=O)N2[C@H](c3ccc(Cl)cc3Cl)c3[nH]c4ccccc4c3C[C@@H]2C1=O | > 50000

Molecular target: T2, Dual 3',5'-cyclic-AMP and -GMP phosphodiesterase 11A
Test: Inhibition of human recombinant PDE11A-mediated hydrolysis of cGMP after 30 mins by fluorescence polarization assay
Details: not given
In short: as §1

SMILES | IC50 [nM]
CCN1C(=O)[C@@H]2Cc3c([nH]c4ccccc34)[C@@H](c3ccc(Cl)cc3Cl)N2C1=O | 1500
CCN1C(=O)[C@H]2Cc3c([nH]c4ccccc34)[C@@H](c3ccc(Cl)cc3Cl)N2C1=O | 310
CCN1CC(=O)N2[C@H](c3ccc(Cl)cc3Cl)c3[nH]c4ccccc4c3C[C@@H]2C1=O | 11

Molecular target: T3, cGMP-inhibited 3',5'-cyclic phosphodiesterase 3B
Test: Inhibition of human recombinant PDE3B-mediated hydrolysis of cGMP after 30 mins by fluorescence polarization assay
Details: not given
In short: as §2

SMILES | IC50 [nM]
CCN1C(=O)[C@@H]2Cc3c([nH]c4ccccc34)[C@@H](c3ccc(Cl)cc3Cl)N2C1=O | > 50000
CCN1C(=O)[C@H]2Cc3c([nH]c4ccccc34)[C@@H](c3ccc(Cl)cc3Cl)N2C1=O | > 50000
CCN1CC(=O)N2[C@H](c3ccc(Cl)cc3Cl)c3[nH]c4ccccc4c3C[C@@H]2C1=O | > 50000

System: MDA-MB-231
Test: Growth inhibition of human MDA-MB-231 cells after 72 hrs by luminescence assay
Format: functional, cell-based
Details: MDA-MB-231, 72 h
In short: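 MDA-MB-231 cells grown in RPMI 1640 with 5% FBS, 2 mM glutamine and antibiotics at 37 °C, 5% CO2. Cells were harvested at 70–90% confluence, used only if viability >95%, and seeded at 5000 cells/well. Dosing followed 18–24 h later, with final DMSO 0.1%. Viability was read after 72 h by CellTiter-Glo luminescence. IC50 came from eight concentrations in quadruplicate, fitted to a four-parameter logistic.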

SMILES | IC50 [nM]
COC(=O)[C@H]1Cc2c([nH]c3ccccc23)[C@@H](c2ccc(Cl)cc2Cl)N1C(=O)CCl | 560
CC(C)(C)N1CC(=O)N2[C@@H](c3ccc(Cl)cc3Cl)c3[nH]c4ccccc4c3C[C@H]2C1=O | 2590
CCCCN1CC(=O)N2[C@@H](c3ccc(Cl)cc3Cl)c3[nH]c4ccccc4c3C[C@@H]2C1=O | 1200
CN1CC(=O)N2[C@@H](c3ccc(Cl)cc3Cl)c3[nH]c4ccccc4c3C[C@@H]2C1=O | 3260
CCN1C(=O)[C@@H]2Cc3c([nH]c4ccccc34)[C@@H](c3ccc(Cl)cc3Cl)N2C1=O | 5370
CC(C)(C)N1CC(=O)N2[C@@H](c3ccc(Cl)cc3Cl)c3[nH]c4ccccc4c3C[C@@H]2C1=O | 2920
CN1CC(=O)N2[C@@H](c3ccc(Cl)cc3Cl)c3[nH]c4ccccc4c3C[C@H]2C1=O | 7100
CCN1C(=O)[C@@H]2Cc3c([nH]c4ccccc34)[C@H](c3ccc(Cl)c(Cl)c3)N2C1=O | 4780
CC(C)(C)N1C(=O)[C@H]2Cc3c([nH]c4ccccc34)[C@@H](c3ccc(Cl)c(Cl)c3)N2C1=O | 3250
